From article PMC7534582 (Cancer cell, 2019)

Legend:
Type in all cases: cell-based, human
[1] = test system: SIRT3 depleted HBL1 cells; experiment: Rescue of proliferation arrest caused by SIRT3 depletion; conditions: HBL1, Figure S5D
[2] = test system: SIRT3 depleted Karpas 422 cells; experiment: Rescue of proliferation arrest caused by SIRT3 depletion; conditions: Karpas 422, 4-day exposure
Outline: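 Karpas 422 cells were infected with YFP-carrying lentivirus bearing SIRT3 or control shRNA and exposed for 4 days to test compounds, alone or combined. Viable YFP+ (transduced) and YFP− (non-transduced) populations were quantified by flow cytometry. Abundance was normalized to the first time point.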

[3] = test system: SIRT3 depleted OCI-LY1 cells; experiment: Rescue of proliferation arrest caused by SIRT3 depletion; conditions: OCI-LY1, Figure S5C
[4] = test system: DLBCL cells with SIRT3 shRNA; experiment: Rescue of autophagy; conditions: DMKG 4 mM for 3-4 hr
Outline: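 DLBCL cells carrying SIRT3 or control shRNA were incubated with test compound (4 mM) for 3-4 hr, then collected for Western blot with LC3 and SIRT3 antibodies. Detection used a peroxidase-conjugated secondary antibody and enhanced chemiluminescence. LC3II/LC3I ratios were obtained by densitometry and normalized to control cells.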

Row | Compound | Rescue of proliferation arrest caused by SIRT3 depletion [1] | Rescue of proliferation arrest caused by SIRT3 depletion [2] | Rescue of proliferation arrest caused by SIRT3 depletion [3] | Rescue of LC3II/LC3I ratios (autophagy) after SIRT3 depletion [4]
1 | COC(=O)C(C)=O [MP, methyl-pyruvate] | required both DMKG and MP |  |  | 
2 | COC(=O)CCC(=O)C(=O)OC [DMKG, dimethyl-αKG] | required both DMKG and MP | DMKG alone rescued | DMKG alone rescued | rescued LC3II/LC3I ratios
